Screening data (PubChem BioAssay)
An excerpt weighted towards active compounds, which were near 3% of everything screened.
SENP8 block-1 – SENP8 protease inhibition; Q96LD8; purified SENP8, Z-RLRGG-aminoluciferin cleavage, luminescence; inhibition, % at 10 µM; hit rate 1.2% among 330,000; AID 2540; in the data active means inhibition above about 50%
Target sequence (Q96LD8 whole entry, looked up): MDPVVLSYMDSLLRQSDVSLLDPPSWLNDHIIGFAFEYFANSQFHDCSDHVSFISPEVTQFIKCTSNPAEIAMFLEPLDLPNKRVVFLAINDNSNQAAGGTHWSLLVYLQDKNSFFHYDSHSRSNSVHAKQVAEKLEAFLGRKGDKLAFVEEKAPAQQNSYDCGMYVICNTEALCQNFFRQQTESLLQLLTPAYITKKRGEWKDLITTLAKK
SENP6 block – blocks the human protease SENP6; AID 2599; Recombinant SENP6 catalytic domain, aminoluciferin luminescence; hit rate 1.8% among 330,000; Q9GZR1; inhibition, % at 10 µM;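 active means inhibition above about 50% at the single tested dose, limit read from the data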;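 further: plate controls were DMSO wells with enzyme for no effect and DMSO wells lacking enzyme for full effect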
SENP8 block-2 – blocks human SENP8 cleavage of Nedd8 substrate; Q96LD8; recombinant SENP8, Nedd8 substrate fluorescence; hit rate 0.64% among 360,000; AID 602440; inhibition, % at 20 µM; in the data active means inhibition mostly above about 40%, no sharp cut-off; inactive means mostly below about 27%
SENP7 inh – blocks the human protease SENP7. Q9BQF6. recombinant SENP7, Z-RLRGG-aminoluciferin luminescence, 40 min. inhibition, % at 5 µM. hit rate 1.5% among 330,000. AID 434973;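 active means inhibition above about 50% at the single test dose, limit read from the data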;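 further: plate controls were DMSO with enzyme for no effect and no enzyme buffer wells for full effect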
Apaf-1 inh – blocks human Apaf-1 apoptosome activity; O14727; reconstituted apoptosome caspase-3 activity, DEVD-Rh110 fluorescence; inhibition, % at 20 µM; hit rate 0.71% among 330,000; AID 489030; active means inhibition of at least 40% at 20 µM;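 further: plate controls were DMSO wells for no effect and DEVD-CHO caspase inhibitor wells for full effect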
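Medium: Hepes buffer, pH 7.5 / System: biochemical Apaf-1 apoptosome reconstitution / Measured by: Rh110 fluorescence, excitation 480 nm, emission 540 nm / Times: compound with Apaf-1, dATP, procaspase-3 30 min, then 50 min reaction, room temperature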
UBC13 inh – inhibitors of human UBC13 polyubiquitin chain formation | inhibition, % at 20 µM | hit rate 0.47% among 330,000 | TR-FRET | P61088; in the data active means inhibition above about 45%, passing the limit was not always enough; inconclusive means no clear call, values can overlap the other calls
Target sequence (P61088 whole entry, looked up): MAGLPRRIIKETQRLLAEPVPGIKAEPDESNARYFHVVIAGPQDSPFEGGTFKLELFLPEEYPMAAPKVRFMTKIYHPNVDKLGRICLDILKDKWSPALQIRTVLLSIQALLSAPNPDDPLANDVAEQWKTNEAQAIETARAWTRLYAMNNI
SENP8 confirm – confirmation of human SENP8 protease inhibitors | inhibition, % at 12.5 µM | shares compounds with SENP7 inh | hit rate 40% among 6,200 | Recombinant SENP8, Z-RLRGG-aminoluciferin luminescence, 60 min;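 active means mean inhibition across replicates above about 50%, limit read from the data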
SENP6 confirm – human SENP6 inhibition, confirmed; hit rate 58% among 6,200; shares compounds with SENP7 inh; inhibition, % at 12.5 µM; recombinant SENP6, Z-RLRGG-aminoluciferin luminescence
SENP7 confirm – human SENP7 inhibition, confirmed. inhibition, % at 12.5 µM. hit rate 69% among 6,200. shares compounds with SENP7 inh. recombinant SENP7, Z-RLRGG-aminoluciferin luminescence, 40 min
Casp3 SENP sel – selectivity test for SENP inhibitors: human caspase-3 inhibition | inhibition, % at 12.5 µM | AID 488918 | purified caspase-3, Z-DEVD-aminoluciferin luminescence, 60 min | shares compounds with SENP7 inh | hit rate 60% among 6,200;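 active means mean inhibition above about 50%, limit read from the data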;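 further: plate controls were enzyme with DMSO for no effect and wells without caspase-3 for full effect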
Target sequence (P42574 28-227 limits assumed): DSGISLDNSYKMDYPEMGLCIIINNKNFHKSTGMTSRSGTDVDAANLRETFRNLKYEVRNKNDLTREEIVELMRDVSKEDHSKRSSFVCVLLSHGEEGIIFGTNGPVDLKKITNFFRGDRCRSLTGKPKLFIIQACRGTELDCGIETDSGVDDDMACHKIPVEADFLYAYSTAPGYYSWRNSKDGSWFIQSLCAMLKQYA
Luc interf – counter-screen for SENP inhibitors: luminescence interference. hit rate 39% among 6,200. shares compounds with SENP7 inh. Pre-incubated SENP8/Z-RLRGG-aminoluciferin, luciferase luminescence interference. inhibition, % at 12.5 µM;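 active means mean inhibition above about 50% when retested at one dose, limit read from the data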;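 further: plate controls were DMSO wells with completed reaction for no effect and substrate without enzyme for full effect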
Active calls of the source: *; ? = inconclusive; nt = no result shown.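 How the source made its calls, unless noted: active means mean inhibition above about 50% in the one-dose retest (limit read from the data); inactive means the rest.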

SMILES	SENP8 block-1	SENP6 block	SENP8 block-2	SENP7 inh	Apaf-1 inh	UBC13 inh	SENP8 confirm	SENP6 confirm	SENP7 confirm	Casp3 SENP sel	Luc interf
COC1=C(Nc2ccc(O)cc2)C(=O)c2ccccc2C1=O	8	23	2	12	11	-153	nt	nt	nt	nt	nt
CC(=O)c1cc2c(=O)c3ccccc3oc2nc1C	10	18	8	6	1	0	nt	nt	nt	nt	nt
Cc1oc(-c2nc3ccccc3n2C)cc1C(=O)c1ccccc1	85*	94*	-58	47	18	-1	94*	94*	101*	94*	93*
CC(C)(C)OC(=O)N1CCC[C@@H]1C(=O)N1CCC[C@@H]1C(=O)NCc1ccccc1Cl	nt	nt	20	nt	nt	nt	nt	nt	nt	nt	nt
Cc1cc(C(=O)COC(=O)c2ccc(Cl)c(S(N)(=O)=O)c2)c(C)n1CC1CCCO1 (stereo not given)	7	-5	13	-4	9	5	nt	nt	nt	nt	nt
Cc1cc2nc(-c3ccc[nH]c3=O)[nH]c2cc1C	92*	95*	-286	97*	-1	15	96*	97*	102*	98*	82*
S=C(Nc1ccc(Cl)cc1)c1nc2ccccc2s1	1	18	31	57*	-1	-1	9	7	0	5	2
CCOC(=O)c1cc2c(=O)c3cc(C)ccc3oc2nc1C	71*	45	-20	92*	2	9	25	31	32	60*	10
CC(=O)Nc1cc2nn(-c3ccccc3)nc2cc1Cl	30	69*	-478	76*	4	-4	7	11	32	35	7
N/C(=N\N=Cc1ccc2c(c1)OCO2)NN=Cc1ccc2c(c1)OCO2	nt	nt	-154	nt	nt	nt	nt	nt	nt	nt	nt
COCC(C)NC(=O)c1nn(Cc2ccccc2)c(=O)c2ccccc12 (stereo not given)	0	61*	8	5	4	6	-6	-6	2	11	6
O=c1nccc(Nc2ccccc2)[nH]1	-1	7	17	-2	-2	2	nt	nt	nt	nt	nt
O=C(Nc1ccc(NC(=O)c2ccco2)nc1)c1ccccn1	24	54*	6	51*	12	-3	-6	36	74*	80*	32
CCCCCCC1CC(=CN(C)C)C(=O)O1 (stereo not given)	nt	nt	12	nt	nt	nt	nt	nt	nt	nt	nt
COc1ccc(-n2nc3cc(C)c(N)c(Br)c3n2)cc1	40	63*	-482	44	20	-13	12	38	53*	6	7
CC1(C(=O)NS(=O)(=O)C2CC2)CCCN(C(=O)/C=C/c2ccccc2)C1 (stereo not given)	nt	nt	20	nt	nt	nt	nt	nt	nt	nt	nt
COCCNC(=O)C[C@@H]1C[C@H]2c3cc(NC(=O)Nc4ccc(F)cc4)ccc3O[C@H]2[C@H](CO)O1	nt	nt	5	nt	nt	nt	nt	nt	nt	nt	nt
COc1ccc(-c2nc(C(N)=O)c3[nH]c(=O)n(-c4cccc(Cl)c4)c3n2)cc1OC	nt	nt	-26	nt	nt	nt	nt	nt	nt	nt	nt
Cc1cc2sc3ccc(C#CC4(O)CCCCC4)cc3c(=O)c2cc1C	94*	97*	-293	99*	25	-3	-4	14	24	73*	2
CCC(C)(C)c1ccc2c(c1)C(=O)c1ccccc1C2=O	79*	93*	14	77*	8	19	10	84*	86*	96*	80*
CC(C)NC(=O)C1(C)CN(S(C)(=O)=O)CC(=O)N1CC(F)(F)F (stereo not given)	nt	nt	14	nt	nt	nt	nt	nt	nt	nt	nt
COc1cc(/C=N/N=C(\N)c2nonc2N)ccc1O	89*	93*	14	94*	-9	-8	93*	92*	99*	94*	92*
COc1ccccc1OCCCOc1ccc(/C=C2\SC(=O)NC2=O)cc1OC	41	61*	-80	-7	5	-11	38	48	48	15	30
COc1ccc2c(c1)sc1nc(-c3ccccc3)cn12	96*	96*	8	99*	24	5	11	101*	104*	98*	99*
CCCCNC(=O)C1(C)CCN1C(=O)c1cccc(OC(C)=O)c1C (stereo not given)	nt	nt	5	nt	nt	nt	nt	nt	nt	nt	nt
SMILES	SENP8 block-1	SENP6 block	SENP8 block-2	SENP7 inh	Apaf-1 inh	UBC13 inh	SENP8 confirm	SENP6 confirm	SENP7 confirm	Casp3 SENP sel	Luc interf
COc1ccc(CNS(=O)(=O)c2ccc(OC)cc2)cc1	-2	5	12	3	-2	4	nt	nt	nt	nt	nt
Cc1occc1C(=O)Nc1ccc2c(c1)CCC2	86*	91*	5	93*	-2	-11	92*	92*	99*	94*	92*
Cc1cccc(NC(=S)N(C)C)c1C	2	3	14	1	-26	-1	nt	nt	nt	nt	nt
Fc1ccccc1-c1nc(-c2ccccc2)no1	95*	98*	11	99*	13	1	36	97*	102*	90*	29
Cc1cccc(C(=O)O/N=C(\N)c2ccccn2)c1	91*	97*	11	98*	5	7	94*	95*	100*	96*	93*
CCOc1ccc(NC(=O)Nc2cccc(C)n2)cc1	-10	-3	16	16	8	3	nt	nt	nt	nt	nt
N/C(=N\OC(=O)c1ccco1)c1cccnc1	-6	26	-3	15	4	0	nt	nt	nt	nt	nt
CC1(Cc2ccc(F)c(Cl)c2)C(=O)Nc2c(Cl)cccc21 (stereo not given)	nt	nt	12	nt	nt	nt	nt	nt	nt	nt	nt
Cc1ccnc(NC(=O)c2cccc(OC(F)F)c2)n1	0	-27	1	5	-3	0	nt	nt	nt	nt	nt
Cc1ccc(NC(=O)c2ccc(NCCCN3CCC(C)CC3)c([N+](=O)[O-])c2)cc1F	3	-9	27	3	-1	-4	nt	nt	nt	nt	nt
Cn1c(C(=O)Nc2ccccc2)cc2sccc21	17	53*	9	38	19	2	34	33	68*	36	54*
O=C(N/N=C/c1ccc(F)cc1)c1ccc(Br)cc1	-12	1	10	-4	-22	-5	nt	nt	nt	nt	nt
O=C(Nc1ccc2c(c1)Cc1ccccc1-2)c1cc2ccccc2o1	3	-5	-307	6	2	8	nt	nt	nt	nt	nt
COC(=O)CCCC1=CC2=C(c3ccccc3)C(=O)C(C)(OC(=O)C3CCCC3)C(=O)C2=CN1CC1CC1 (stereo not given)	-12	7	31	12	21	-21	nt	nt	nt	nt	nt
N/C(=N\OC(=O)/C=C/c1ccccc1Cl)c1cccnc1	27	49	24	52*	-10	4	9	5	20	10	36
